Laboratory results from ChEMBL document CHEMBL1134317, “Synthesis, biological evaluation, and pharmacophore generation of uracil, 4(3H)-pyrimidinone, and uridine derivatives as potent and selective inhibitors of parainfluenza 1 (Sendai) virus” (J Med Chem, 2001).

Assays:
[1] = test system: NSO mouse myeloma cells (Mus musculus); assay: Cytotoxicity required to inhibit cell proliferation by 50% (tritiated thymidine incorporation in proliferating NSO mouse myeloma cells)
[2] = Minimum toxic concentration required to cause a microscopically detectable alteration of normal cell morphology of MDCK cells; settings: Sendai virus, read-out: MTC
[3] = test system: MDCK; assay: Inhibitory activity against Parainfluenza 1 (Sendai) virus (PIV) in MDCK cells; format: functional; settings: Canis lupus familiaris, read-out: ED50 (the source's name)
Procedure, shortened: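 Confluent MDCK monolayers infected with Sendai virus (10 HAU/10⁵ cells) and allowed to adsorb for 1 h at 37 °C. Inoculum removed, cells washed three times with PBS, then given fresh medium with 2% FCS. Compounds added after adsorption at several dilutions and kept until the end. Supernatants harvested at different times after challenge and titrated as hemagglutinin units. ED₅₀ derived from these titres.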

Row | Compound | CC50 [1] [µM] | MCC [2] [µM] | EC50 [3] [µM]
1 | Cn1c(OC2CCCCC2)nc(CC2(c3ccccc3)CO2)cc1=O (stereo unspecified) | > 294 | 294 | –
2 | CCCOc1nc(CC23CCCC[C@H]2O3)cc(=O)n1C (stereo partly specified) | > 352 | > 352 | –
3 | Cn1c(C[C@]2(c3ccccc3)CCCO2)cc(=O)n(C)c1=O | 547 | > 333 | 116
4 | COc1nc(CC2CCCO2)cc(=O)n1C (stereo unspecified) | 1220 | 446 | > 446
5 | CCCOc1nc(CC2(c3ccccc3)CO2)cc(=O)n1C (stereo unspecified) | > 330 | 330 | –
6 | Cn1c([C@H]2O[C@@H]2c2ccccc2)cc(=O)n(C)c1=O | > 380 | 380 | 193
7 | COc1nc(CC2(c3ccccc3)CO2)cc(=O)n1C (stereo unspecified) | > 360 | 735 | 0.37
8 | Cn1c(CC2(C(C)(C)C)CO2)cc(=O)n(C)c1=O (stereo unspecified) | 7.9 | > 0.79 | –
9 | Cn1c(C[C@]2(C)CCCO2)cc(=O)n(C)c1=O | 1380 | > 223 | 1.11
10 | C[C@@H]1O[C@@]1(C)Cc1cc(=O)n(C)c(=O)n1C | 89 | > 2 | –
11 | Cn1c(CC2(c3ccccc3)CO2)cc(=O)n(C)c1=O (stereo unspecified) | 3.7 | 0.37 | –
12 | CCCCOc1nc(CC2CCCO2)cc(=O)n1C (stereo unspecified) | 579 | 376 | 195
13 | C[C@H]1O[C@@]1(C)Cc1cc(=O)n(C)c(=O)n1C | 89 | > 2 | –
14 | Cn1c(C[C@@H]2CCCO2)cc(=O)n(C)c1=O | 1220 | 446 | 338
15 | CCCOc1nc(CC2(c3ccccc3)CCCO2)cc(=O)n1C (stereo unspecified) | 170 | 305 | 152
16 | Cn1c(C2OC2(C)c2ccccc2)cc(=O)n(C)c1=O (stereo unspecified) | 7.3 | > 0.81 | –
17 | CCCCOc1nc(CC2(c3ccccc3)CCCO2)cc(=O)n1C (stereo unspecified) | 90 | 292 | 146
18 | Cn1c([C@H]2O[C@H]2c2ccccc2)cc(=O)n(C)c1=O (racemic) | 7.7 | > 0.8 | 0.38
19 | CCCOc1nc(CC2(C)CCCO2)cc(=O)n1C (stereo unspecified) | 860 | > 376 | 187
20 | COc1nc(CC2(c3ccccc3)CCCO2)cc(=O)n1C (stereo unspecified) | 130 | 383 | 166
21 | Cn1c(CC23CCC[C@H]2O3)cc(=O)n(C)c1=O (stereo partly specified) | 8.4 | > 0.84 | –
22 | CC1O[C@]1(C)Cc1cc(=O)n(C)c(OC2CCCCC2)n1 (mixture of isomers) | > 342 | 342 | –
23 | Cn1c(OC2CCCCC2)nc(CC2(C)CCCO2)cc1=O (stereo unspecified) | 816 | 326 | 164
24 | COc1nc(CC2(C)CCCO2)cc(=O)n1C (stereo unspecified) | 1620 | 893 | 893
25 | Cn1c(CC23CCCC[C@@H]2O3)cc(=O)n(C)c1=O (stereo partly specified) | 40 | > 2 | > 2
26 | Cn1c(CC2(C)CO2)cc(=O)n(C)c1=O (stereo unspecified) | 4 | 0.48 | –
27 | CCCCOc1nc(CC2(C)CCCO2)cc(=O)n1C (stereo unspecified) | 1080 | 373 | 186
28 | CCCOc1nc(CC2CCCO2)cc(=O)n1C (stereo unspecified) | 1020 | 397 | 300
29 | CCCOc1nc(CC2(C)CCCO2)cc(OC)n1 (stereo unspecified) | 375 | > 305 | 267
